Only some compounds are listed: those with a hit (about 3% of all), similar ones and a draw of the others.
SENP8 block-1 = blocks the human protease SENP8; Q96LD8; purified SENP8, Z-RLRGG-aminoluciferin cleavage, luminescence; inhibition, % at 10 µM; actives 1.2% (n = 330,000); AID 2540; in the data active = inhibition above about 50%
Target sequence (Q96LD8 whole entry, looked up): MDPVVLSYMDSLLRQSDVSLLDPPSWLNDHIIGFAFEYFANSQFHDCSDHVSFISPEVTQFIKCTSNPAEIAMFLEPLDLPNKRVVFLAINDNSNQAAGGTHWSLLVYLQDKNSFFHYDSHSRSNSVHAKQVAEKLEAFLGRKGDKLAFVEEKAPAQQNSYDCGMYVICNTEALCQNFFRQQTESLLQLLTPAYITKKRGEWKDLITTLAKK
SENP7 inh = SENP7 protease inhibition; recombinant SENP7, Z-RLRGG-aminoluciferin luminescence, 40 min; inhibition, % at 5 µM; actives 1.5% (n = 330,000);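 active = inhibition above about 50% at the single test dose, limit read from the data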;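 note: plate controls were DMSO with enzyme for no effect and no enzyme buffer wells for full effect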
Target sequence (Q9BQF6 706-1050 limits assumed): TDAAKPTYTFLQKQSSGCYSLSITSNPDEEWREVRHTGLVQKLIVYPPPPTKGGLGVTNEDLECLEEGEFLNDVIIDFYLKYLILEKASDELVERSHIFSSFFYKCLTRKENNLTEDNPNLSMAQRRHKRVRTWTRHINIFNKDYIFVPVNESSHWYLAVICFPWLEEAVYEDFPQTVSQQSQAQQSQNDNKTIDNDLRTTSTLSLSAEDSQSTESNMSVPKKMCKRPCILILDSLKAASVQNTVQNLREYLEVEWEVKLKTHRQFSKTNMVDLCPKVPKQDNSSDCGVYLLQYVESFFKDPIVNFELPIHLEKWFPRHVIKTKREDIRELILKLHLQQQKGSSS
UBC13 inh = human UBC13 polyubiquitination inhibition. P61088. UBC13 polyubiquitin chain formation, TR-FRET. inhibition, % at 20 µM. actives 0.47% (n = 330,000); in the data active = inhibition above about 45%, passing the limit was not always enough
Target sequence (P61088 whole entry, looked up): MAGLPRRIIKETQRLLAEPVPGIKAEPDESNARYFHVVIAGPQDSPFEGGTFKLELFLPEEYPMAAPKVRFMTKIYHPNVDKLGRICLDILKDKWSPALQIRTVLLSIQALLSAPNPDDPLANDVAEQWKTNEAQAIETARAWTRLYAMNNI
Apaf-1 inh = human Apaf-1 inhibition. reconstituted apoptosome caspase-3 activity, DEVD-Rh110 fluorescence. actives 0.71% (n = 330,000). O14727. inhibition, % at 20 µM; active = inhibition of at least 40% at 20 µM;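 note: plate controls were DMSO wells for no effect and DEVD-CHO caspase inhibitor wells for full effect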
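detection = Rh110 fluorescence intensity | test system = biochemical Apaf-1 apoptosome reconstitution | also added = cytochrome c and DEVD-Rh110 substrate | schedule = 30 min plus 50 min, RT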
SENP6 inh = inhibitors of human SENP6 protease. AID 2599. Q9GZR1. actives 1.8% (n = 330,000). Recombinant SENP6 catalytic domain, aminoluciferin luminescence. inhibition, % at 10 µM;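 active = inhibition above about 50% at the single tested dose, limit read from the data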;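 note: plate controls were DMSO wells with enzyme for no effect and DMSO wells lacking enzyme for full effect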
SENP8 block-2 = inhibitors of human SENP8 protease. recombinant SENP8, Nedd8 substrate fluorescence. actives 0.64% (n = 360,000). inhibition, % at 20 µM. Q96LD8. AID 602440; in the data active = inhibition mostly above about 40%, no sharp cut-off; inactive = mostly below about 27%
SENP8 conf = confirmation of human SENP8 protease inhibitors; shares compounds with SENP7 inh; Recombinant SENP8, Z-RLRGG-aminoluciferin luminescence, 60 min; inhibition, % at 12.5 µM; actives 40% (n = 6,200);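 active = mean inhibition across replicates above about 50%, limit read from the data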
SENP6 conf = human SENP6 inhibition, confirmed; shares compounds with SENP7 inh; actives 58% (n = 6,200); inhibition, % at 12.5 µM; recombinant SENP6, Z-RLRGG-aminoluciferin luminescence
SENP7 conf = confirmation of human SENP7 protease inhibitors; inhibition, % at 12.5 µM; recombinant SENP7, Z-RLRGG-aminoluciferin luminescence, 40 min; shares compounds with SENP7 inh; actives 69% (n = 6,200)
Casp3 SENP sel = selectivity test for SENP inhibitors: human caspase-3 inhibition; inhibition, % at 12.5 µM; purified caspase-3, Z-DEVD-aminoluciferin luminescence, 60 min; actives 60% (n = 6,200); AID 488918; shares compounds with SENP7 inh;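 active = mean inhibition above about 50%, limit read from the data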;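 note: plate controls were enzyme with DMSO for no effect and wells without caspase-3 for full effect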
Luc interf = counter-screen for SENP inhibitors: luminescence interference; shares compounds with SENP7 inh; inhibition, % at 12.5 µM; actives 39% (n = 6,200); Pre-incubated SENP8/Z-RLRGG-aminoluciferin, luciferase luminescence interference; AID 488919;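 active = mean inhibition above about 50% when retested at one dose, limit read from the data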;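 note: plate controls were DMSO wells with completed reaction for no effect and substrate without enzyme for full effect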
Numbers without * were called inactive; nt = no result given.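 Rule for the calls, unless noted: active = mean inhibition above about 50% in the one-dose retest (limit read from the data); inactive = the rest.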

SMILES | SENP8 block-1 | SENP7 inh | UBC13 inh | Apaf-1 inh | SENP6 inh | SENP8 block-2 | SENP8 conf | SENP6 conf | SENP7 conf | Casp3 SENP sel | Luc interf
CCN1C=CC(=C2C(=O)c3ccccc3C2=O)C=C1 | 76* | 86* | -28 | -9 | 88* | 17 | -22 | 86* | 100* | 96* | 89*
CN(C(=O)c1ccc(NC(=O)c2ccco2)cc1)c1ccccc1 | 61* | 81* | 2 | 2 | 81* | 5 | 13 | 69* | 87* | 88* | 72*
O=C(Nc1ccc2c(c1)OCCO2)C1CCN(S(=O)(=O)Cc2ccccc2)CC1 | -18 | -10 | -4 | 2 | -38 | 28 | nt | nt | nt | nt | nt
CCNC(=O)C1(C)CCCN(C(=O)c2cc(-c3cccs3)oc2C)C1 (stereo not given) | nt | nt | nt | nt | nt | -24 | nt | nt | nt | nt | nt
C[C@H](CO)N1C[C@H](C)[C@@H](CN(C)Cc2ccc(C(=O)O)cc2)Oc2c(NC(=O)C3CC3)cccc2C1=O | -2 | 2 | 8 | -4 | 0 | 12 | nt | nt | nt | nt | nt
Cc1ccc(S(=O)(=O)NC(=O)C2(C)CCN2C(=O)c2cccc(F)c2)nc1 (stereo not given) | nt | nt | nt | nt | nt | 20 | nt | nt | nt | nt | nt
O=C(c1ccccc1)c1cnc(-c2ccc(Cl)cc2)s1 | 22 | 97* | -4 | 12 | 80* | 31 | 14 | 19 | 7 | 25 | 7
C(=C\c1ccccc1)/C=N/N1CCN(c2ccccn2)CC1 | 40 | 56* | -3 | 7 | 74* | 18 | 39 | 52* | 32 | 62* | 29
CC1(C(=O)NCc2cccs2)CCN1C(=O)Cc1cccc2ccccc12 (stereo not given) | nt | nt | nt | nt | nt | 8 | nt | nt | nt | nt | nt
CCCC(=O)Nc1ccc(-c2nc3cc(C)ccc3o2)cc1 | 48 | 71* | 14 | 5 | 71* | -500 | 42 | 50* | 74* | 28 | 18
O=C1CCCCC1Sc1nnc(-c2ccc3c(c2)OCO3)o1 (stereo not given) | 68* | 73* | 4 | -2 | 80* | -4 | 72* | 72* | 93* | 89* | 77*
COc1cccc(OCc2cc(C(=O)NC3CCOCC3)no2)c1 | -3 | 7 | 11 | -8 | 13 | 5 | nt | nt | nt | nt | nt
O=C(Nc1ccc(Cl)cn1)c1cc2ccccc2o1 | 59* | 79* | -1 | 12 | 74* | 8 | 9 | 64* | 82* | 70* | 28
Cc1[nH]n(C(N)=S)c(=O)c1N=Nc1cc(C(F)(F)F)ccc1Cl | 19 | -6 | -9 | -4 | -17 | 22 | nt | nt | nt | nt | nt
Cc1ccc(C(=O)O/N=C(\N)c2nonc2N)cc1 | 97* | 101* | -1 | -10 | 98* | 4 | 98* | 98* | 101* | 97* | 97*
Cc1oc2ccc(OCc3cccc(Cl)c3)cc2c1C(=O)O | 71* | 9 | -8 | 2 | 75* | 20 | -3 | 16 | 26 | 14 | 36
Cc1ccccc1-c1nc(-c2ccc(Br)o2)no1 | 58* | 67* | 5 | 17 | 72* | 14 | 22 | 64* | 86* | 45 | 38
COc1cc(SC)ccc1C(=O)Nc1ccc(C)cc1C | 61* | 70* | 13 | 9 | 75* | 8 | 20 | 26 | 24 | 39 | 6
O=C(Nc1ccc(F)c(Cl)c1)c1ccc2c(=O)n3c(nc2c1)CCCCC3 | 28 | 69* | -4 | 2 | 76* | 17 | 14 | 60* | 91* | 62* | 13
COc1ccc([N+](=O)[O-])cc1CN1CCN(c2ncc(Cc3ccccc3)cn2)CC1 | nt | nt | nt | nt | nt | 22 | nt | nt | nt | nt | nt
COc1ccc(N)c2c1C(=O)c1ccccc1C2=O | nt | nt | nt | nt | nt | 29 | nt | nt | nt | nt | nt
O=C(O)c1c2c(nc3ccccc13)/C(=C/c1ccc(OC(F)F)cc1)CCC2 | -5 | 0 | -7 | 9 | 29 | -276 | nt | nt | nt | nt | nt
O=[N+]([O-])c1ccc2nc(-c3ccccc3)n(OCc3ccc(Cl)cc3)c2c1 | 66* | 84* | -11 | 12 | 86* | 15 | 11 | 11 | 11 | 11 | 0
Cn1nc(NC(=O)C(F)(F)F)c2ncc(-c3ccccc3)nc21 | nt | nt | nt | nt | nt | 0 | nt | nt | nt | nt | nt
Cc1ccc(-c2cnc(C(O)c3ccc(Cl)c(Cl)c3)[nH]2)cc1 (stereo not given) | nt | nt | nt | nt | nt | 0 | nt | nt | nt | nt | nt
SMILES | SENP8 block-1 | SENP7 inh | UBC13 inh | Apaf-1 inh | SENP6 inh | SENP8 block-2 | SENP8 conf | SENP6 conf | SENP7 conf | Casp3 SENP sel | Luc interf
O=[N+]([O-])c1ccc(O)c(/C=N/NC(=S)Nc2ccc(Cl)cc2Cl)c1 | 88* | 57* | -32 | -9 | 94* | 28 | 77* | 85* | 55* | 35 | 6
CC(C)N(C)c1ncnc2c1ncn2[C@H]1CN(Cc2ccc3c(c2)OCO3)C[C@@H](CO)O1 | nt | nt | nt | nt | nt | 20 | nt | nt | nt | nt | nt
Cn1cc(Cc2ccc(C(=O)NC34CC5CC(CC(C5)C3)C4)cn2)c2ccccc21 | nt | nt | nt | nt | nt | -11 | nt | nt | nt | nt | nt
Cc1cccc(C)c1-n1nnnc1C(c1ccnc2ccccc12)N1CCN(C/C=C/c2ccccc2)CC1 (stereo not given) | nt | nt | nt | nt | nt | 19 | nt | nt | nt | nt | nt
CCOC(=O)/C=C(\C)N1N=C(c2ccccc2)CC1c1ccccc1 (stereo not given) | 21 | 21 | 8 | 3 | 52* | -98 | 9 | 35 | 75* | 29 | 28
Cc1cccc(Nc2nc(-c3ccccn3)cs2)n1 | 70* | 79* | -28 | -12 | 76* | -6 | -5 | 78* | 95* | 74* | 86*
CCn1c(O)c(N=Nc2ccc3ccccc3n2)c2ccccc21 | 94* | 97* | -2 | 7 | 95* | 39 | 18 | 23 | 98* | 30 | 6
CC(N=Cc1ccccc1O)c1ccccc1 (stereo not given) | -11 | -1 | -5 | -4 | -7 | 14 | nt | nt | nt | nt | nt
Cc1cc(O)c2c(c1)C(=O)c1cc(O)cc(O)c1C2=O | 94* | 80* | -165 | 17 | 97* | 26 | 96* | 98* | 102* | 94* | 81*
O=C(Nc1ccc(Cl)cn1)c1ccc2c(Cl)c3c(nc2c1)CCC3 | 1 | 71* | 5 | -23 | 2 | -3 | -20 | -18 | 11 | 27 | 3
CN(C)S(=O)(=O)c1cccc(-c2cn3cc(Cl)ccc3n2)c1 | -15 | -8 | 0 | 11 | -6 | -134 | nt | nt | nt | nt | nt
CN(C)c1ccc(C2NC(=O)c3ccccc3N2)cc1 (stereo not given) | 87* | 93* | -4 | 11 | 91* | -272 | 13 | 6 | 2 | 13 | 15
NC(=O)c1ccccc1NC(=O)/C=C/c1ccc(Cl)cc1 | 22 | 63* | 2 | -19 | 51* | 3 | 1 | 17 | 89* | 66* | 18

Screening data: PubChem, Sanford-Burnham Center for Chemical Genomics
